Experimental data published in ChEMBL document CHEMBL3992520, “Development of the First Two-Pore Domain Potassium Channel TWIK-Related K+ Channel 1-Selective Agonist Possessing in Vivo Antinociceptive Activity” (J Med Chem, 2017).

Legend:
[1] = molecular target: T1, Potassium channel subfamily K member 2 (Homo sapiens) (UniProt O95069); assay: Agonist activity at human TREK1 expressed in HEK293 cells assessed as increase in K+ current at 10 uM measured at +60 mV by whole-cell patch clamp method relative to control; type: cell-based
T1 sequence (whole entry): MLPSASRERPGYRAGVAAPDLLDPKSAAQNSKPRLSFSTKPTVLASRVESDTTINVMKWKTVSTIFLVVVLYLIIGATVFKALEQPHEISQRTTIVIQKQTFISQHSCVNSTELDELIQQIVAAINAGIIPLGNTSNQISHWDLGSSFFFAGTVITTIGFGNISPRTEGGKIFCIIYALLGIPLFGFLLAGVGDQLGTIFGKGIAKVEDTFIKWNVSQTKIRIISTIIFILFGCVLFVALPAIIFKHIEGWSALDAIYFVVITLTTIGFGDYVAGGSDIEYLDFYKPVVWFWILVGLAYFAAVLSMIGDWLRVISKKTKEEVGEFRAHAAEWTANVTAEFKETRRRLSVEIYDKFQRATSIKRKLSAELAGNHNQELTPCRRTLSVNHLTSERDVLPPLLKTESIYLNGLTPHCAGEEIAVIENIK
Method in brief: (§1)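 Human TREK-1 (kcnk2) in pIRES2-eGFP was stably expressed in HEK-293 cells under G418 selection, and cells were used 4–48 h after plating. Bath (mM): 140 NaCl, 10 TEA-Cl, 5 KCl, 3 MgCl2, 1 CaCl2, 10 HEPES, pH 7.4. Pipette (mM): 155 KCl, 3 MgCl2, 5 EGTA, 10 HEPES, pH 7.2. Holding was −80 mV, with a step to −100 mV then a 400 ms ramp to +60 mV every 5 s. Read-out was the ratio Imax/I0 taken from I/V curves. Stocks were 20 mM in DMSO.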

Mus musculus [2] = assay: Antinociceptive activity in CD1 mouse assessed as inhibition of acetic acid-induced writhes at 10 mg/kg, sc pretreated for 15 mins followed by acetic acid challenge measured within 20 mins relative to control; type: functional
Method in brief: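 Male CD1 mice (20-25 g), n=8 per group, dosed at 10 mg/kg s.c. or with vehicle (5% Tween 80 in 0.9% saline). Dosing was 15 min before i.p. 0.6% acetic acid (10 mL/kg). Abdominal writhes were counted for 20 min. Effect = (mean control writhes − mean test writhes)/mean control writhes ×100.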

[3] = Half life in rat liver microsomes at 40 mM in presence of NADPH-cofactor by HPLC analysis; type: ADME, microsome
Mus musculus [4] = assay: Antinociceptive activity in CD1 mouse assessed as increase in thermal-stimulus induced paw withdrawal latency at 60 mg/kg, sc measured after 30 mins by hot plate method relative to control; type: functional
Method in brief: (§2)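 Male CD1 mice (20-25 g), n=8 per group, given 60 mg/kg s.c. After 5 min acclimatization on a plate at room temperature, mice were placed on a 52 °C hotplate. Latency to forepaw or hindpaw licking or hindpaw flicking was recorded, with a 30 s cut-off. Latency was taken after two consecutive stable baselines, then 30 and 45 min post-dose. Effect = (postdrug − predrug latency)/predrug latency ×100.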

Mus musculus [5] = assay: Antinociceptive activity in CD1 mouse assessed as increase in thermal-stimulus induced paw withdrawal latency at 60 mg/kg, sc measured after 45 mins by hot plate method relative to control; type: functional; method in brief: as §2
[6] = molecular target: T1, Potassium channel subfamily K member 2 (Homo sapiens); assay: Agonist activity at human TREK1 expressed in HEK293 cells assessed as increase in K+ current at 100 uM measured at +60 mV by whole-cell patch clamp method relative to control; type: cell-based; method in brief: as §1
[7] = molecular target: T2, Potassium channel subfamily K member 2 (Bos taurus) (UniProt Q8HY88); assay: Agonist activity at TREK1 in bovine AZF cells assessed as increase in K+ current at 40 uM by whole-cell patch clamp method relative to control; type: cell-based
T2 sequence (whole entry): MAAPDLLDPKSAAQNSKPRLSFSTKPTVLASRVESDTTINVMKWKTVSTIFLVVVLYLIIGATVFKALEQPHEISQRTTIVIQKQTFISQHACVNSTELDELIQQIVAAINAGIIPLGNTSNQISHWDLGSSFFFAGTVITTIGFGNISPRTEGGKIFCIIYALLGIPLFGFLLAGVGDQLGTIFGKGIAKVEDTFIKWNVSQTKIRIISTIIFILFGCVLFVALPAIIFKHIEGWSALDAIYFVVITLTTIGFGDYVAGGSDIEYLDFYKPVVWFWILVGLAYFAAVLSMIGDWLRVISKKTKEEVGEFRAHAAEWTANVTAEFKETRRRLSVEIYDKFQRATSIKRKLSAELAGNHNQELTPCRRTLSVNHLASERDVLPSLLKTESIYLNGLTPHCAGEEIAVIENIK

[8] = molecular target: T1, Potassium channel subfamily K member 2 (Homo sapiens); assay: Agonist activity at human TREK1 expressed in xenopus oocytes assessed as increase in K+ current at 20 uM measured at 0 mV by double microelectrode method relative to control; type: cell-based
Liver [9] = assay: Drug metabolism in rat liver microsomes assessed as (E)-2-Cyano-3-(3,4-dihydroxyphenyl)acrylic acid formation at 40 mM in presence of NADPH-cofactor measured after 24 hrs by HPLC analysis; type: ADME, microsome; conditions: 40000 µM
Method in brief: (§3)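 Incubation mix: rat liver microsomes (20 mg/mL stock), phosphate buffer pH 7.4 and NADPH (40 mM stock). Drug was added from a 40 mM DMSO stock. Samples were vortexed and incubated at 37 °C with stirring.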

Liver [10] = assay: Drug metabolism in rat liver microsomes assessed as (E)-2-cyano-3-(furan-3-yl)acrylic acid formation at 40 mM in presence of NADPH-cofactor measured after 24 hrs by HPLC analysis; type: ADME, microsome; conditions: 40000 µM; method in brief: as §3
[11] = molecular target: Potassium channel subfamily K member 9 (Homo sapiens) (UniProt Q9NPC2); assay: Agonist activity at TASK3 (unknown origin) expressed in HEK293 cells assessed as increase in K+ current at 20 uM measured at +60 mV by whole-cell patch clamp method relative to control; type: cell-based
Chain of Potassium channel subfamily K member 9 (Homo sapiens) (Q9NPC2 whole entry): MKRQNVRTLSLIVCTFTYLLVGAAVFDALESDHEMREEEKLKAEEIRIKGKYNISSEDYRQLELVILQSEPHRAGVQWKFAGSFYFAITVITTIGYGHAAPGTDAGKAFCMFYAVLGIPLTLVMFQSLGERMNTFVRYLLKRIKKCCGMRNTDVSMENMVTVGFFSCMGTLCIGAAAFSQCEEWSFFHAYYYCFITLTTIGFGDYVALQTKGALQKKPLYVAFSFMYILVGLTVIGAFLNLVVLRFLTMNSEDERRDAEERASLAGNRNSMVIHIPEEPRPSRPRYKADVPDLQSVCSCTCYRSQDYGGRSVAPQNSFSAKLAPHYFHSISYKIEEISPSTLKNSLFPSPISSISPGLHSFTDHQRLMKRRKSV

[12] = molecular target: T3, Potassium channel subfamily K member 4 (Homo sapiens) (UniProt Q9NYG8); assay: Agonist activity at TRAAK (unknown origin) expressed in HEK293 cells assessed as increase in K+ current at 20 uM measured at +60 mV by whole-cell patch clamp method relative to control; type: cell-based
T3 sequence (whole entry): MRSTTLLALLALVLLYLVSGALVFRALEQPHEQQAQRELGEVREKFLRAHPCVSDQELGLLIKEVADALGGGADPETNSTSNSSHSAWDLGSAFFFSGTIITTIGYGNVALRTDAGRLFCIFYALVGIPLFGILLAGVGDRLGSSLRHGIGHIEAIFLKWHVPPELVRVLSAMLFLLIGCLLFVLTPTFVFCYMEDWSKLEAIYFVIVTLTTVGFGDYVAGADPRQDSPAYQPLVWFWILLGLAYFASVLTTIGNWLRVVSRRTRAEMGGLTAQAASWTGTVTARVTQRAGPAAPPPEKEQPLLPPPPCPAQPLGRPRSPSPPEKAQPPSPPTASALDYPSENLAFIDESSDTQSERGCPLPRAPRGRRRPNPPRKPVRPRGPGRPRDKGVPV

[13] = molecular target: T1, Potassium channel subfamily K member 2 (Homo sapiens); assay: Agonist activity at human TREK1 expressed in HEK293 cells assessed as increase in K+ current at 20 uM measured at +60 mV by whole-cell patch clamp method relative to control; type: cell-based; method in brief: as §1
Mus musculus [14] = assay: Antinociceptive activity in wild-type C57Bl/6J mouse assessed as increase in thermal-stimulus induced paw withdrawal latency at 60 mg/kg, sc measured after 30 mins by hot plate method relative to control; type: functional
Method in brief: (§4)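 TREK-1−/− and wild-type C57Bl/6J littermates came from heterozygous crosses, n=7. Dose was 60 mg/kg s.c. The 52 °C hotplate measured paw-lick latency, 30 s cut-off, with baseline from two stable pre-dose latencies.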

Mus musculus [15] = assay: Antinociceptive activity in wild-type C57Bl/6J mouse assessed as increase in thermal-stimulus induced paw withdrawal latency at 60 mg/kg, sc measured after 45 mins by hot plate method relative to control; type: functional; method in brief: as §4
Mus musculus [16] = assay: Antinociceptive activity in TREK1 deficient C57Bl/6J mouse assessed as increase in thermal-stimulus induced paw withdrawal latency at 60 mg/kg, sc measured after 30 mins by hot plate method relative to control; type: functional; method in brief: as §4
Mus musculus [17] = assay: Antinociceptive activity in TREK1 deficient C57Bl/6J mouse assessed as increase in thermal-stimulus induced paw withdrawal latency at 60 mg/kg, sc measured after 45 mins by hot plate method relative to control; type: functional; method in brief: as §4
Mus musculus [18] = assay: In vivo activation of TREK1 in C57Bl/6J mouse assessed as increase in thermal-stimulus induced paw withdrawal latency at 60 mg/kg, sc measured after 30 mins by hot plate method relative to control; type: functional; method in brief: as §4
Mus musculus [19] = assay: In vivo activation of TREK1 in C57Bl/6J mouse assessed as increase in thermal-stimulus induced paw withdrawal latency at 60 mg/kg, sc measured after 45 mins by hot plate method relative to control; type: functional; method in brief: as §4
[20] = molecular target: T4, Potassium channel subfamily K member 10 (Homo sapiens) (UniProt P57789); assay: Agonist activity at TREK-2 (unknown origin) expressed in HEK293 cells assessed as increase in K+ current at 20 uM measured at +60 mV by whole-cell patch clamp method relative to control; type: cell-based
T4 sequence (whole entry): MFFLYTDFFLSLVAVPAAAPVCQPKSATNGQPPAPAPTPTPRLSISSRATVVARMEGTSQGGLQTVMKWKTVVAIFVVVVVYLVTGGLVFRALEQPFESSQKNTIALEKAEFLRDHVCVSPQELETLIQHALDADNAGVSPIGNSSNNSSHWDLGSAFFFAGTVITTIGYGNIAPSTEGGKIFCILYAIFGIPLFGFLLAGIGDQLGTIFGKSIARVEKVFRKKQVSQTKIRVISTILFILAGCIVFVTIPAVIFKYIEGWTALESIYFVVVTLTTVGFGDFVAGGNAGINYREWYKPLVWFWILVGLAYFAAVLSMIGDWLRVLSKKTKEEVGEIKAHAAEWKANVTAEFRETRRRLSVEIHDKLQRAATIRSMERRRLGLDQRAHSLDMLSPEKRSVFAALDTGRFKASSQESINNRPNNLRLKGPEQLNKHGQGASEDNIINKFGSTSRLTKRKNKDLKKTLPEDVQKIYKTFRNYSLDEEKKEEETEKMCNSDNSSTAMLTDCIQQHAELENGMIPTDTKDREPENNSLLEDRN

Liver [21] = assay: Drug level in rat liver microsomes treated with at 40 mM (E)-ethyl 2-cyano-3-(3,4-dihydroxyphenyl)acrylate measured after 24 hrs by HPLC analysis; type: ADME, microsome; conditions: 40000 µM; method in brief: as §3

| Compound | half-life [3] [min] | fold change (FC) [6] | fold change (FC) [8] | inhibition in vivo at 10 mg/kg (Mus musculus [2]) [%] | Activity (Mus musculus [4]) [%] | Activity (Mus musculus [5]) [%] | further results |
| --- | --- | --- | --- | --- | --- | --- | --- |
| N#C/C(=C\c1cc2ccccc2[nH]1)C(=O)OC1CCCCC1 | 25 to 45 |  |  | 83.6 | 65.7 | 52.6 | fold change (FC) [1]: 1.98 |
| N#C/C(=C\c1ccoc1)C(=O)Nc1ccccc1 |  |  |  | 48 | 107.7 | 148.6 | fold change (FC) [11]: 0.5; fold change (FC) [12]: 1; fold change (FC) [13]: 4.64; Activity (Mus musculus [14]): 24.8%; Activity (Mus musculus [15]): 22.1%; Activity (Mus musculus [16]): 29.2%; Activity (Mus musculus [17]): 35.1%; Activity (Mus musculus [18]): 0%; Activity (Mus musculus [19]): 0%; fold change (FC) [20]: 3 |
| N#C/C(=C\c1ccc(O)c(O)c1)C(=O)O |  | 1.5 | 1.23 |  | 21.4 | 59.4 | Drug metabolism (Liver [21]): Metabolite_Detected |

Further lines, with some results ahead:

| half-life [3] [min] | fold change (FC) [6] | fold change (FC) [8] | Compound | inhibition in vivo at 10 mg/kg (Mus musculus [2]) [%] | Activity (Mus musculus [4]) [%] | Activity (Mus musculus [5]) [%] | further results |
| --- | --- | --- | --- | --- | --- | --- | --- |
| < 4 | 1.54 | 2.76 | CCOC(=O)/C(C#N)=C/c1ccc(O)c(O)c1 | 57.8 | 34.6 | 21.8 | fold change (FC) [7]: 1; Drug metabolism (Liver [9]): Metabolite_Detected |
| < 4 | 2.09 |  | CCOC(=O)/C(C#N)=C/c1ccoc1 | 55.9 | 28.4 | 11.9 | Drug metabolism (Liver [10]): Metabolite_Detected |
